According to ChEMBL document CHEMBL1133161 (J Med Chem, 2000):
Values joined by “and” are separate entries in the source; they are usually repeats but may differ in a detail not shown here. Identical values can stand only once.

How the values were obtained:
[1] = target: Monoamine transporters; Norepinephrine & serotonin (Rattus norvegicus) (UniProt P31652+Q9WTR4); assay: Relative affinity for norepinephrine over 5-HT transporters; assay type: protein assay
Outline: (§1)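 Selectivity ratios calculated from Ki values of the rat synaptosomal [3H]DA, [3H]NE and [3H]5-HT uptake inhibition assays.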

Rattus norvegicus [2] = species on record: Rattus norvegicus; assay: Compound was evaluated for its ability to antagonizing serotonin high affinity uptake was determined using [3H]5-HT on synaptosomes prepared from rat midbrain or parietal cortices.; assay type: functional; conditions: Brain
Rattus norvegicus [3] = species on record: Rattus norvegicus; assay: Compound was evaluated for its ability to antagonizing norepinephrine (NE) high affinity uptake was determined using [3H]NE on synaptosomes prepared from rat occipital cortices.; assay type: functional; conditions: Brain
Outline: (§2)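 Rat parietal and occipital cortex P2 synaptosomes in ice-cold modified KRH buffer; preincubated with drug 30 min at 37 °C, then [3H]NE 8-10 nM added for 5 min. Stopped with cold Na-free glucosamine buffer, then filtered; scintillation counting. Specific uptake defined with 3 µM desipramine. Ki from IC50 using Km 54 nM. Six drug concentrations in triplicate, 2-5 experiments.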

[4] = target: Norepinephrine transporter (Rattus norvegicus, UniProt Q9WTR4); assay: Inhibition of [3H]NE uptake by Norepinephrine transporter of rat occipital cortex synaptosomes; assay type: subcellular, Brain; outline: as §2
Chain of Norepinephrine transporter (Q9WTR4 whole entry): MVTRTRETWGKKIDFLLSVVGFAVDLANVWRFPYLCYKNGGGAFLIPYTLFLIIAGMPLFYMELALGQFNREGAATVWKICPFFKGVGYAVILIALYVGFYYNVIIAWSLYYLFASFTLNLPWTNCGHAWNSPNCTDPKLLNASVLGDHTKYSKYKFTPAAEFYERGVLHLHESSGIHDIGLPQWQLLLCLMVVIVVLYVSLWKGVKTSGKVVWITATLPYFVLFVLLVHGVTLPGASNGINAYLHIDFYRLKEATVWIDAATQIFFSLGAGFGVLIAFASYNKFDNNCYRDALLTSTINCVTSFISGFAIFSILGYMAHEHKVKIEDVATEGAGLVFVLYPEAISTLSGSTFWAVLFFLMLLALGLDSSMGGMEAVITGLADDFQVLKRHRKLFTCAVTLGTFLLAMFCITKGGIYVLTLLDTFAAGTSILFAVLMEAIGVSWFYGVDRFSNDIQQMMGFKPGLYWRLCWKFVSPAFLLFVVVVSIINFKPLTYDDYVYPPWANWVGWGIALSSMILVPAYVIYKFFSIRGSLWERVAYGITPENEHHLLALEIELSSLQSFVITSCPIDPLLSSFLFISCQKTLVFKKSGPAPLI

[5] = target: Sodium-dependent serotonin transporter (Rattus norvegicus, UniProt P31652); assay: Inhibition of [3H]5-HT uptake by Serotonin transporter of rat midbrain or parietal synaptosomes; assay type: subcellular, Brain
Chain of Sodium-dependent serotonin transporter (P31652 whole entry): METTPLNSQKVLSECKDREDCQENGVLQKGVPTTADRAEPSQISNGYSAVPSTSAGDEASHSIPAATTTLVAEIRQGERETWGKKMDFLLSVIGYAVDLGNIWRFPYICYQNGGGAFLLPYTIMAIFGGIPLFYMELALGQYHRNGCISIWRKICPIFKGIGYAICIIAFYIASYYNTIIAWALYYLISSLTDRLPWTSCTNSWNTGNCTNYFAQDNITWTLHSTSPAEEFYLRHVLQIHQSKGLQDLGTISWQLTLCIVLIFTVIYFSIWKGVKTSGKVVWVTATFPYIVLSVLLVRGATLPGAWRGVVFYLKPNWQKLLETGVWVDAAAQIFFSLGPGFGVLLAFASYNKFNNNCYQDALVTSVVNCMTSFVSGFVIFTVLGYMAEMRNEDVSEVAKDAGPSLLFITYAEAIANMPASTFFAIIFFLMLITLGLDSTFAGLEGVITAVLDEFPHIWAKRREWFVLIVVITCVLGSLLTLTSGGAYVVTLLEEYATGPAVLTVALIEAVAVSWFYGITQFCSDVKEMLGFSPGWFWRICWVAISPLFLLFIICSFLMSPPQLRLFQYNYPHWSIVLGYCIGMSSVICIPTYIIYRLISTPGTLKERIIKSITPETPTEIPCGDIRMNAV
Outline: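 Rat midbrain P2 synaptosomes in modified KRH buffer; preincubated with drug 30 min at 37 °C, then [3H]5-HT 4-5 nM for 5 min. Stopped with cold Na-free glucosamine buffer, then filtered; scintillation counting. […] Ki from IC50 using Km 53 nM. Six drug concentrations in triplicate, 2-5 experiments.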

Rattus norvegicus [6] = species on record: Rattus norvegicus; assay: Compound was evaluated for its ability to inhibit the uptake of dopamine(DA) into nerve ending using [3H]DA on synaptosomes obtained from dissected rat striata.; assay type: functional; conditions: Brain
[7] = target: Sodium-dependent dopamine transporter (Rattus norvegicus, UniProt P23977); assay: Inhibition of [3H]DA uptake by dopamine transporter of rat striata synaptosomes; assay type: subcellular, Brain
Chain of Sodium-dependent dopamine transporter (P23977 whole entry): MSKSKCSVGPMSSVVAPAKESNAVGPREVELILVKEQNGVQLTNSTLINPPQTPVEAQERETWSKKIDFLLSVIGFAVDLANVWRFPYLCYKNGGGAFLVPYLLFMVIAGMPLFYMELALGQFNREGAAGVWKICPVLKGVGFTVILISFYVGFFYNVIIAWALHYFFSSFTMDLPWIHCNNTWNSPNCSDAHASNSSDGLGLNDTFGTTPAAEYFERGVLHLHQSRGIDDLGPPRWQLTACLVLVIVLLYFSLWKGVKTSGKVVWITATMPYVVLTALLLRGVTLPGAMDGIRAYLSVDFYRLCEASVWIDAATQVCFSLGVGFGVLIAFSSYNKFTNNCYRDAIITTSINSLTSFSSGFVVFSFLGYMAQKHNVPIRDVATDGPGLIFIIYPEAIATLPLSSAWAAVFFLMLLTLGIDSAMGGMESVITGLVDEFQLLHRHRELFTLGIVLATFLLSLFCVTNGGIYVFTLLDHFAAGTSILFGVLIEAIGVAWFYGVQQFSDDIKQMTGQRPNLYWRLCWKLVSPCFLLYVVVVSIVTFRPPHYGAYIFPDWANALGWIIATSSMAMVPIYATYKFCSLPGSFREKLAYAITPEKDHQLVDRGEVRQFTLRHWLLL
Outline: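 Rat striatum homogenised in 0.32 M sucrose, P2 synaptosomes resuspended in KRH buffer; preincubated with drug 30 min at 37 °C, then [3H]DA 3-5 nM final for 5 min. Stopped with cold Na-free glucosamine buffer, then filtered; scintillation counting. Six concentrations in triplicate, 2-5 experiments.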

[8] = target: Monoamine transporters; serotonin & dopamine (Rattus norvegicus) (UniProt P31652+P23977); assay: Relative affinity for dopamine over 5-HT transporters; assay type: protein assay; outline: as §1
Chain of Monoamine transporters; serotonin & dopamine (Rattus norvegicus) (P23977 whole entry, looked up): as the sequence (P23977 whole entry) above
Chain of Monoamine transporters; serotonin & dopamine (Rattus norvegicus) (P31652 whole entry, looked up): as the sequence (P31652 whole entry) above

Rattus norvegicus [9] = species on record: Rattus norvegicus; assay: Compound was evaluated for its ability to antagonizing norepinephrine (NE), high affinity uptake was determined using [3H]NE on synaptosomes prepared from rat occipital cortices.; conditions: Brain

SMILES | Ratio [1] | IC50 (Rattus norvegicus [2]) | IC50 (Rattus norvegicus [3]) | Ki [4] | Ki [5] | IC50 (Rattus norvegicus [6]) | Ki [7] | Ratio [8] | IC50 (Rattus norvegicus [9])
COC(=O)[C@@H]1CN(C)CC[C@@H]1c1ccc(-c2ccccc2)cc1 | 3.3 | 67 nM | 239 nM | 203 nM | 62 nM | 184 nM | 173 nM | 2.8 | 
COC(=O)[C@@H]1CNCC[C@H]1c1ccc2ccccc2c1 | 8.6 | 3.9 nM | 34 nM | 30 nM | 3.5 nM | 97 nM | 90 nM | 26 | 
COC(=O)[C@@H]1CN(C)CC[C@H]1c1ccc2ccccc2c1 | 0.14 | 209 nM |  | 27 nM | 192 nM | 94 nM | 87 nM | 0.45 | 
C=Cc1ccc([C@H]2CCN(C)C[C@H]2C(=O)OC)cc1 |  | 155 nM | 204 nM | 175 nM | 138 nM |  |  |  | 
CCc1ccc([C@H]2CCN(C)CC2C(=O)OC)cc1 (stereo partly specified) | > 4 | 275 nM | > 1300 nM | > 1100 nM | 255 nM | > 1800 nM | > 1700 nM | > 6 | 
COC(=O)[C@H]1CN(C)CC[C@H]1c1ccc2ccccc2c1 | 3.2 | 13 nM |  | 38 nM | 12 nM | 293 nM | 271 nM | 23 | 
COC(=O)[C@@H]1CN(C)CC[C@@H]1c1ccc2ccccc2c1 |  | 8.2 nM |  | 34 nM | 7.6 nM | 23 nM | 21 nM | 2.8 and 4.5 | 
C#Cc1ccc([C@H]2CCN(C)C[C@H]2C(=O)OC)cc1 | 2.1 | 189 nM | 399 nM | 364 nM | 175 nM | 213 nM | 187 nM | 1.1 | 
COC(=O)[C@@H]1CN(C)CC[C@@H]1c1cccc2ccccc12 | 2.8 | 113 nM | 337 nM | 281 nM | 101 nM | 326 nM | 304 nM | 3 | 
CNCCC(Oc1ccc(C(F)(F)F)cc1)c1ccccc1 (stereo unspecified) [FLUOXETINE] |  | 8.1 nM | 193 nM |  |  | > 4500 nM |  |  | 
C=CCc1ccc([C@H]2CCN(C)C[C@H]2C(=O)OC)cc1 | > 3.5 | 334 nM | > 1200 nM | > 1000 nM | 309 nM | > 1000 nM | 964 nM | 3.1 | 
COC(=O)[C@H]1CN(C)CC[C@@H]1c1ccc2ccccc2c1 | 5.7 | 46 nM |  | 241 nM | 42 nM | > 1000 nM | 947 nM | 22.6 | 
COC(=O)[C@@H]1CN(C)CC[C@@H]1c1ccc(Cl)cc1 | 0.23 | 440 nM | 101 nM | 88 nM | 391 nM | 75 nM | 69 nM | 0.18 | 
COC(=O)[C@H]1[C@@H](OC(=O)c2ccccc2)C[C@@H]2CC[C@H]1N2C [COCAINE] |  |  |  |  |  |  |  |  | 127 nM
